The results in this text go back to ChEMBL document CHEMBL1140064, “Anxiolytic-like effects of N,N-dialkyl-2-phenylindol-3-ylglyoxylamides by modulation of translocator protein promoting neurosteroid biosynthesis” (J Med Chem, 2008).

SMILES strings stand for the structures.

Experiment [1] has as its system Rattus norvegicus. In words: Anxiolytic activity in Sprague-Dawley rat assessed as reduction of total number of open arm entries at 50 mg/kg, ip after 5 mins by plus-maze test. In kind it is functional. Conditions: route intraperitoneal. An outline of the steps: (§1)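 Male Sprague-Dawley rats (180-200 g), group-housed 6/cage at 24 ± 1 °C, 12 h light/dark, free food and water except during testing. Dosed ip. Elevated four-arm maze (two open, two enclosed arms); entries into and time in open arms, and total arm entries, scored over a 5 min session versus vehicle-treated controls.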

The next experiment concerns C6. In words: Induction of pregnenolone biosynthesis in rat C6 cells assessed as increase in pregnenolone level at 40 uM after 2 hrs by ELISA relative to control. In kind it is functional. Summed up: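 Rat C6 glioma cells grown in DMEM with 10% FBS, 2 mM L-glutamine, penicillin/streptomycin, seeded ~10 000 cells/well. Exposed to compound at 40 µM for 2 h at 37 °C, with DMSO/ethanol ≤0.5% (v/v) kept constant. Pregnenolone secreted into the medium measured by competitive ELISA; mean ± SEM of at least three determinations.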
On the technique in general: An ELISA detects its analyte on a solid surface through an enzyme-linked reagent.

The target of a further experiment is Translocator protein (Rattus norvegicus, UniProt P16257). Briefly: Displacement of [3H]PK11195 from translocator protein in rat kidney mitochondrial membrane. The class given is cell membranes. Background: In a radioligand displacement assay an active substance lowers the binding of a labelled ligand.
Sequence of Translocator protein (P16257 whole entry, looked up): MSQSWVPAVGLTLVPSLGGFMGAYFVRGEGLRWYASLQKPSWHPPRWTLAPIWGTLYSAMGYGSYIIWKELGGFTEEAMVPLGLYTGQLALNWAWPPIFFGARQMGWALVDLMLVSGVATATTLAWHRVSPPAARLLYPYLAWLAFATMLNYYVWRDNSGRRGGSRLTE
Experiment [2] deals with Rattus norvegicus. In words: Anxiolytic activity in Sprague-Dawley rat assessed as increase in total number of open arm entries at 30 mg/kg, ip by plus-maze test. In kind it is functional. The note with it: route intraperitoneal. An outline of the steps: as §1

The Ki is the equilibrium dissociation constant of an inhibitor or competing ligand from its target. A lower Ki goes with higher affinity. For the compound `CCCCCCN(CCCCCC)C(=O)C(=O)c1c(-c2ccc(F)cc2)[nH]c2ccc(Cl)cc12`, the Activity in the experiment on Rattus norvegicus [1] amounted to 2; in the experiment on C6 it was 135%; with Rattus norvegicus [2], 9.8. Moreover, the Ki on Translocator protein is 7.75 nM.
